{"source": "ChEMBL document CHEMBL1150327", "about": "“E,E-2-Benzylidene-6-(nitrobenzylidene)cyclohexanones: syntheses, cytotoxicity and an examination of some of their electronic, steric, and hydrophobic properties” (Bioorg Med Chem, 2008)", "key": {"[1]": {"tested_on": "CCRF-CEM", "assay": "Cytotoxicity against human CEM cells after 72 hrs", "format": "functional, cell-based", "procedure,_shortened": "(§1)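 Compounds tested over a range of concentrations on cells in RPMI 1640 medium at 37 °C for 72 h. IC50 taken as the concentration inhibiting cell growth by 50%.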"}, "[2]": {"assay": "Cytotoxicity against human Molt4/C8 cells after 72 hrs", "format": "functional, cell-based", "settings": "MOLT-4, 72 h", "procedure,_shortened": "as §1"}, "[3]": {"tested_on": "L1210", "assay": "Cytotoxicity against mouse L1210 cells after 48 hrs", "format": "functional, cell-based", "settings": "L1210, 48 h", "procedure,_shortened": "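Murine L1210 lymphoid leukemia cells exposed to graded compound concentrations in RPMI 1640 at 37 °C for 48 h. IC50 is the concentration giving 50% growth inhibition.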"}, "[4]": {"assay": "Lipophilicity, log P of the compound", "format": "physicochemical", "settings": "calculated", "procedure,_shortened": "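Calculated logP, generated with the JME molecular editor rather than measured.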"}, "[5]": {"tested_on": "Liver", "assay": "Stimulation of respiration in rat liver mitochondria", "format": "functional", "procedure,_shortened": "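Liver mitochondria isolated from rats anesthetized with isoflurane and decapitated. Oxygen consumption measured by polarography. Compound tested at 10 μM, with a DMSO solvent control (4 μL). Differences judged against standard deviations.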"}}, "note": "The source made the active and inactive calls. The rule behind the calls is not given here."}
{"molecule": "O=C1/C(=C/c2ccc(F)cc2)CCC/C1=C\\c1cccc([N+](=O)[O-])c1", "values": [{"measurement": "IC50", "setting": "[1]", "value": 5.05, "unit": "µM"}, {"measurement": "IC50", "setting": "[2]", "value": 5.12, "unit": "µM"}, {"measurement": "IC50", "setting": "[3]", "value": 16.3, "unit": "µM"}, {"measurement": "logP", "setting": "[4]", "value": 5.06}]}
{"molecule": "O=C1CCCC/C1=C\\c1ccc([N+](=O)[O-])cc1", "values": [{"measurement": "IC50", "setting": "[1]", "value": 19.3, "unit": "µM"}, {"measurement": "IC50", "setting": "[2]", "value": 13.9, "unit": "µM"}, {"measurement": "IC50", "setting": "[3]", "value": 46.5, "unit": "µM"}]}
{"molecule": "CN(C)c1ccc(/C=C2\\CCC/C(=C\\c3cccc([N+](=O)[O-])c3)C2=O)cc1", "values": [{"measurement": "IC50", "setting": "[1]", "value": 11.7, "unit": "µM"}, {"measurement": "IC50", "setting": "[2]", "value": 10.9, "unit": "µM"}, {"measurement": "IC50", "setting": "[3]", "value": 156, "unit": "µM"}, {"measurement": "logP", "setting": "[4]", "value": 5.01}]}
{"molecule": "O=C1/C(=C/c2ccc(Cl)cc2)CCC/C1=C\\c1ccc([N+](=O)[O-])cc1", "values": [{"measurement": "IC50", "setting": "[1]", "value": 8.18, "unit": "µM"}, {"measurement": "IC50", "setting": "[2]", "value": 9.12, "unit": "µM"}, {"measurement": "IC50", "setting": "[3]", "value": 9.41, "unit": "µM"}, {"measurement": "logP", "setting": "[4]", "value": 5.61}]}
{"molecule": "Cc1ccc(/C=C2\\CCC/C(=C\\c3cccc([N+](=O)[O-])c3)C2=O)cc1", "values": [{"measurement": "IC50", "setting": "[1]", "value": 10.1, "unit": "µM"}, {"measurement": "IC50", "setting": "[2]", "value": 9.53, "unit": "µM"}, {"measurement": "IC50", "setting": "[3]", "value": 41.8, "unit": "µM"}, {"measurement": "logP", "setting": "[4]", "value": 5.35}]}
{"molecule": "O=C1/C(=C/c2ccc(Cl)cc2)CCC/C1=C\\c1ccccc1[N+](=O)[O-]", "values": [{"measurement": "IC50", "setting": "[1]", "value": 1.75, "unit": "µM"}, {"measurement": "IC50", "setting": "[2]", "value": 3.86, "unit": "µM"}, {"measurement": "IC50", "setting": "[3]", "value": 9.38, "unit": "µM"}, {"measurement": "logP", "setting": "[4]", "value": 5.38}]}
{"molecule": "Cc1ccc(/C=C2\\CCC/C(=C\\c3ccccc3[N+](=O)[O-])C2=O)cc1", "values": [{"measurement": "IC50", "setting": "[1]", "value": 6.09, "unit": "µM"}, {"measurement": "IC50", "setting": "[2]", "value": 7.52, "unit": "µM"}, {"measurement": "IC50", "setting": "[3]", "value": 7.77, "unit": "µM"}, {"measurement": "logP", "setting": "[4]", "value": 5.15}]}
{"molecule": "COc1ccc(/C=C2\\CCC/C(=C\\c3cccc([N+](=O)[O-])c3)C2=O)cc1", "values": [{"measurement": "IC50", "setting": "[1]", "value": 8.22, "unit": "µM"}, {"measurement": "IC50", "setting": "[2]", "value": 7.98, "unit": "µM"}, {"measurement": "IC50", "setting": "[3]", "value": 29.5, "unit": "µM"}, {"measurement": "logP", "setting": "[4]", "value": 4.96}]}
{"molecule": "O=C1/C(=C/c2ccc(F)cc2)CCC/C1=C\\c1ccc([N+](=O)[O-])cc1", "values": [{"measurement": "IC50", "setting": "[1]", "value": 18.6, "unit": "µM"}, {"measurement": "IC50", "setting": "[2]", "value": 17.1, "unit": "µM"}, {"measurement": "IC50", "setting": "[3]", "value": 26.8, "unit": "µM"}, {"measurement": "logP", "setting": "[4]", "value": 5.08}]}
{"molecule": "O=C1/C(=C/c2ccccc2)CCC/C1=C\\c1ccc([N+](=O)[O-])cc1", "values": [{"measurement": "IC50", "setting": "[1]", "value": 9.32, "unit": "µM"}, {"measurement": "IC50", "setting": "[2]", "value": 8.35, "unit": "µM"}, {"measurement": "IC50", "setting": "[3]", "value": 9.8, "unit": "µM"}, {"measurement": "logP", "setting": "[4]", "value": 4.93}]}
{"molecule": "COc1cc(/C=C2\\CCC/C(=C\\c3ccccc3[N+](=O)[O-])C2=O)cc(OC)c1OC", "values": [{"measurement": "IC50", "setting": "[1]", "value": 0.402, "unit": "µM"}, {"measurement": "IC50", "setting": "[2]", "value": 0.702, "unit": "µM"}, {"measurement": "IC50", "setting": "[3]", "value": 1.52, "unit": "µM"}, {"measurement": "logP", "setting": "[4]", "value": 4.33}, {"measurement": "Activity", "setting": "[5]", "value": "Active"}]}
{"molecule": "CN(C)c1ccc(/C=C2\\CCC/C(=C\\c3ccccc3[N+](=O)[O-])C2=O)cc1", "values": [{"measurement": "IC50", "setting": "[1]", "value": 168, "unit": "µM"}, {"measurement": "IC50", "setting": "[2]", "value": 122, "unit": "µM"}, {"measurement": "IC50", "setting": "[3]", "value": 164, "unit": "µM"}, {"measurement": "logP", "setting": "[4]", "value": 4.8}]}
{"molecule": "COc1cc(/C=C2\\CCC/C(=C\\c3ccc([N+](=O)[O-])cc3)C2=O)cc(OC)c1OC", "values": [{"measurement": "IC50", "setting": "[1]", "value": 4.61, "unit": "µM"}, {"measurement": "IC50", "setting": "[2]", "value": 6.42, "unit": "µM"}, {"measurement": "IC50", "setting": "[3]", "value": 6.97, "unit": "µM"}, {"measurement": "logP", "setting": "[4]", "value": 4.56}, {"measurement": "Activity", "setting": "[5]", "value": "Active"}]}
{"molecule": "Cc1ccc(/C=C2\\CCC/C(=C\\c3ccc([N+](=O)[O-])cc3)C2=O)cc1", "values": [{"measurement": "IC50", "setting": "[1]", "value": 8.53, "unit": "µM"}, {"measurement": "IC50", "setting": "[2]", "value": 8.44, "unit": "µM"}, {"measurement": "IC50", "setting": "[3]", "value": 8.16, "unit": "µM"}, {"measurement": "logP", "setting": "[4]", "value": 5.38}]}
{"molecule": "O=C1CCCC/C1=C\\c1cccc([N+](=O)[O-])c1", "values": [{"measurement": "IC50", "setting": "[1]", "value": 8.12, "unit": "µM"}, {"measurement": "IC50", "setting": "[2]", "value": 8.28, "unit": "µM"}, {"measurement": "IC50", "setting": "[3]", "value": 50.1, "unit": "µM"}]}
{"molecule": "COc1cc(/C=C2\\CCC/C(=C\\c3cccc([N+](=O)[O-])c3)C2=O)cc(OC)c1OC", "values": [{"measurement": "IC50", "setting": "[1]", "value": 45.2, "unit": "µM"}, {"measurement": "IC50", "setting": "[2]", "value": 44, "unit": "µM"}, {"measurement": "IC50", "setting": "[3]", "value": 42.2, "unit": "µM"}, {"measurement": "logP", "setting": "[4]", "value": 4.53}]}
{"molecule": "O=C1/C(=C/c2ccccc2)CCC/C1=C\\c1cccc([N+](=O)[O-])c1", "values": [{"measurement": "IC50", "setting": "[1]", "value": 2.29, "unit": "µM"}, {"measurement": "IC50", "setting": "[2]", "value": 1.7, "unit": "µM"}, {"measurement": "IC50", "setting": "[3]", "value": 9.44, "unit": "µM"}, {"measurement": "logP", "setting": "[4]", "value": 4.9}]}
{"molecule": "CN(C)c1ccc(/C=C2\\CCC/C(=C\\c3ccc([N+](=O)[O-])cc3)C2=O)cc1", "values": [{"measurement": "IC50", "setting": "[1]", "value": "> 500", "unit": "µM"}, {"measurement": "IC50", "setting": "[2]", "value": "> 500", "unit": "µM"}, {"measurement": "IC50", "setting": "[3]", "value": "> 500", "unit": "µM"}, {"measurement": "logP", "setting": "[4]", "value": 5.03}]}
{"molecule": "COc1ccc(/C=C2\\CCC/C(=C\\c3ccccc3[N+](=O)[O-])C2=O)cc1", "values": [{"measurement": "IC50", "setting": "[1]", "value": 7.45, "unit": "µM"}, {"measurement": "IC50", "setting": "[2]", "value": 8.9, "unit": "µM"}, {"measurement": "IC50", "setting": "[3]", "value": 42.4, "unit": "µM"}, {"measurement": "logP", "setting": "[4]", "value": 4.76}]}
{"molecule": "O=C1/C(=C/c2ccc(Cl)cc2)CCC/C1=C\\c1cccc([N+](=O)[O-])c1", "values": [{"measurement": "IC50", "setting": "[1]", "value": 1.75, "unit": "µM"}, {"measurement": "IC50", "setting": "[2]", "value": 2.02, "unit": "µM"}, {"measurement": "IC50", "setting": "[3]", "value": 9.16, "unit": "µM"}, {"measurement": "logP", "setting": "[4]", "value": 5.58}]}
{"molecule": "O=C1CCCC/C1=C\\c1ccccc1[N+](=O)[O-]", "values": [{"measurement": "IC50", "setting": "[1]", "value": 36.4, "unit": "µM"}, {"measurement": "IC50", "setting": "[2]", "value": 33.3, "unit": "µM"}, {"measurement": "IC50", "setting": "[3]", "value": 23.8, "unit": "µM"}]}
{"molecule": "O=C1/C(=C/c2ccc(F)cc2)CCC/C1=C\\c1ccccc1[N+](=O)[O-]", "values": [{"measurement": "IC50", "setting": "[1]", "value": 1.51, "unit": "µM"}, {"measurement": "IC50", "setting": "[2]", "value": 1.87, "unit": "µM"}, {"measurement": "IC50", "setting": "[3]", "value": 8.4, "unit": "µM"}, {"measurement": "logP", "setting": "[4]", "value": 4.86}]}
{"molecule": "O=C1/C(=C/c2ccccc2)CCC/C1=C\\c1ccccc1[N+](=O)[O-]", "values": [{"measurement": "IC50", "setting": "[1]", "value": 0.925, "unit": "µM"}, {"measurement": "IC50", "setting": "[2]", "value": 1.48, "unit": "µM"}, {"measurement": "IC50", "setting": "[3]", "value": 4.84, "unit": "µM"}, {"measurement": "logP", "setting": "[4]", "value": 4.7}]}
{"molecule": "COc1ccc(/C=C2\\CCC/C(=C\\c3ccc([N+](=O)[O-])cc3)C2=O)cc1", "values": [{"measurement": "IC50", "setting": "[1]", "value": 250, "unit": "µM"}, {"measurement": "IC50", "setting": "[2]", "value": 300, "unit": "µM"}, {"measurement": "IC50", "setting": "[3]", "value": 240, "unit": "µM"}, {"measurement": "logP", "setting": "[4]", "value": 4.98}]}
